Molecules are shown by their SMILES.

From ChEMBL document CHEMBL4330063, “New naphthopyran analogues of LY290181 as potential tumor vascular-disrupting agents” (Eur J Med Chem, 2019) come the findings set out here.

One data set relates to PANC-1. Put plainly: Antiproliferative activity against human PANC1 cells after 72 hrs by MTT assay. It counts as functional, cell-based. The note with it: PANC-1, 72 h. Summed up:
(§1)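 MTT read-out after 72 h of continuous exposure. Viability is expressed as percentage of viable cells relative to untreated controls. IC50 comes from dose-response curves. Values are means±SD of four independent experiments (two for some entries). DMSO was below 1%, with vehicle controls at equal DMSO. Precipitation was excluded spectrometrically and microscopically.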
On the technique in general: Tetrazolium assays rely on reduction of a dye to a coloured formazan, in cell work by metabolically active cells.

Data set [1] in a line: Antiproliferative activity against human A2780cis cells after 72 hrs by SRB assay. It counts as functional, cell-based. Summed up:
(§2)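 Ovarian A2780 and cisplatin-resistant A2780cis cells were exposed for 72 h and stained with SRB. IC50 comes from dose-response curves, as means±SD of three independent experiments. Final DMSO was below 1%, with matched vehicle controls.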
For orientation: In SRB staining, fixed cells bind dye roughly in proportion to their protein.

In another data set the test system is A2780. In words: Antiproliferative activity against human A2780 cells after 72 hrs by SRB assay. It counts as functional, cell-based. As to conditions: A2780, 72 h. Summed up:
as §2

The test system of another data set is 518A2. In words: Antiproliferative activity against human 518A2 cells after 72 hrs by MTT assay. It counts as functional, cell-based. The note with it: for IC50: 518A2, 72 h. Summed up:
as §1

Data set [2] can be described thus: Antiproliferative activity against human MCF7/Topo cells after 72 hrs by MTT assay. The format is functional, cell-based. Summed up:
as §1

For data set [3], the system named is HT-29. Put plainly: Antiproliferative activity against human HT-29 cells after 72 hrs by MTT assay. The format is functional, cell-based. The note with it: HT-29, 72 h. Summed up:
as §1

In a further data set the test system is EA.hy 926. Put plainly: Antiproliferative activity against human EAhy926 cells after 72 hrs by MTT assay. It counts as functional, cell-based. The note with it: EA.hy 926, 72 h. The procedure, abridged:
as §1

The nature of data set [4]: Antiproliferative activity against human KB-V1/Vbl cells after 72 hrs by MTT assay. It counts as functional, cell-based. The procedure, abridged:
as §1

Another data set has as its system HCT-116. In words: Antiproliferative activity against human HCT116 cells after 72 hrs by MTT assay. The format is functional, cell-based. The note with it: HCT-116, 72 h. Summed up: as §1
Another data set has as its system DLD-1. Put plainly: Antiproliferative activity against human DLD1 cells after 72 hrs by MTT assay. It counts as functional, cell-based. The note with it: DLD-1, 72 h. Summed up: as §1
Data set [5] is described as follows: Solubility in tween80/ethanol (1:1) solution. The format is physicochemical.
Another data set has as its target Tubulin (Sus scrofa) (UniProt P02554+P02550). Put plainly: Inhibition of porcine brain tubulin polymerization at 10 uM after 2 hrs relative to control. The procedure, abridged: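 In a brief single-concentration run, purified tubulin polymerization was measured at 10 µM and expressed as percent of vehicle-treated controls.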
Data set [6] concerns HT-29. In words: Cell cycle arrest in human HT-29 cells assessed as accumulation of cells at G2/M phase at 350 nM after 24 hrs by propidium iodide staining-based flow cytometric analysis (reference value: 11.4 +/- 1.4%). The format is functional. For orientation: Flow cytometry measures light scatter and fluorescence of single cells or particles in a stream.
In data set [7] the test system is HT-29. In words: Cell cycle arrest in human HT-29 cells assessed as accumulation of cells at G1 phase at 100 nM after 24 hrs by propidium iodide staining-based flow cytometric analysis (reference value: 75.1 +/- 1.1%). It counts as functional.
Data set [8] deals with HT-29. Put plainly: Cell cycle arrest in human HT-29 cells assessed as accumulation of cells at S phase at 100 nM after 24 hrs by propidium iodide staining-based flow cytometric analysis (reference value: 12.3 +/- 0.4%). The format is functional.
The subject of data set [9] is HT-29. Put plainly: Cell cycle arrest in human HT-29 cells assessed as accumulation of cells at G2/M phase at 250 nM after 24 hrs by propidium iodide staining-based flow cytometric analysis (reference value: 11.4 +/- 1.4%). It counts as functional.
Data set [10] relates to HT-29. In words: Cell cycle arrest in human HT-29 cells assessed as accumulation of cells at sub G1 phase at 100 nM after 24 hrs by propidium iodide staining-based flow cytometric analysis (reference value: 1.2 +/- 0.3%). The format is functional.
Data set [11] has as its system HT-29. In words: Cell cycle arrest in human HT-29 cells assessed as accumulation of cells at G1 phase at 350 nM after 24 hrs by propidium iodide staining-based flow cytometric analysis (reference value: 75.1 +/- 1.1%). It counts as functional.
The subject of data set [12] is HT-29. In words: Cell cycle arrest in human HT-29 cells assessed as accumulation of cells at sub G1 phase at 250 nM after 24 hrs by propidium iodide staining-based flow cytometric analysis (reference value: 1.2 +/- 0.3%). It counts as functional.
In data set [13] the test system is HT-29. Put plainly: Cell cycle arrest in human HT-29 cells assessed as accumulation of cells at S phase at 250 nM after 24 hrs by propidium iodide staining-based flow cytometric analysis (reference value: 12.3 +/- 0.4%). The format is functional.
The test system of data set [14] is HT-29. In words: Cell cycle arrest in human HT-29 cells assessed as accumulation of cells at G1 phase at 250 nM after 24 hrs by propidium iodide staining-based flow cytometric analysis (reference value: 75.1 +/- 1.1%). It counts as functional.
Data set [15] deals with HT-29. Put plainly: Cell cycle arrest in human HT-29 cells assessed as accumulation of cells at S phase at 350 nM after 24 hrs by propidium iodide staining-based flow cytometric analysis (reference value: 12.3 +/- 0.4%). The format is functional.
Data set [16] relates to HT-29. In words: Cell cycle arrest in human HT-29 cells assessed as accumulation of cells at G2/M phase at 100 nM after 24 hrs by propidium iodide staining-based flow cytometric analysis (reference value: 11.4 +/- 1.4%). It counts as functional.
Data set [17] deals with HT-29. Put plainly: Cell cycle arrest in human HT-29 cells assessed as accumulation of cells at sub G1 phase at 350 nM after 24 hrs by propidium iodide staining-based flow cytometric analysis (reference value: 1.2 +/- 0.3%). It counts as functional.

Sequence of Tubulin (Sus scrofa) (P02550 whole entry, looked up): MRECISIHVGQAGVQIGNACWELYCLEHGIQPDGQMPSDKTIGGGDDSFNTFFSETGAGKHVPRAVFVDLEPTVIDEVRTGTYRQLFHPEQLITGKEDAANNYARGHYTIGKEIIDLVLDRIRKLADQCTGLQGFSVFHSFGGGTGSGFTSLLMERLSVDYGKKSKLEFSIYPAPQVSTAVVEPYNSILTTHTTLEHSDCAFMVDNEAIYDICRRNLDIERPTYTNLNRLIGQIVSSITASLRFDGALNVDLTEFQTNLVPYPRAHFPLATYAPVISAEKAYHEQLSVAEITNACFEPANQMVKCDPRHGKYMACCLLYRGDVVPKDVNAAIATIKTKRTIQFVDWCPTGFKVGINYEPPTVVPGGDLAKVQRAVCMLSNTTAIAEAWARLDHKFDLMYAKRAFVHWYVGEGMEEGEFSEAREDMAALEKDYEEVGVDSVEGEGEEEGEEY
Sequence of Tubulin (Sus scrofa) (P02554 whole entry, looked up): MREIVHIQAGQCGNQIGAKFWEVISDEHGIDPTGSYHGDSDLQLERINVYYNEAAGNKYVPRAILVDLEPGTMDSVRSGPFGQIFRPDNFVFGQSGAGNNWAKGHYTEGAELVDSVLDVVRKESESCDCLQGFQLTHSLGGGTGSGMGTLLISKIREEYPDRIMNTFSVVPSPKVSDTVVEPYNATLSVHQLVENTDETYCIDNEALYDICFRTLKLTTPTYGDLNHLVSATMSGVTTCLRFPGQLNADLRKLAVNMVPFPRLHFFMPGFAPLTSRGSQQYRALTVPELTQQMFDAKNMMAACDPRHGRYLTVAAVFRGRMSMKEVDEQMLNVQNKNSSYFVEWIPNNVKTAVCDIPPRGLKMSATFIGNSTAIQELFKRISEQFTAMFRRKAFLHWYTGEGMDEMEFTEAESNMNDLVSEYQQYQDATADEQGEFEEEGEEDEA

One may read the IC50 as the concentration that inhibits the measured activity by half. Low values mean higher potency, high ones lower potency. As for `COc1c(I)cc(C2C(C#N)=C(N)Oc3c2ccc2ccccc32)cc1I` (stereo not given), the IC50 with PANC-1 came out at 13.1 nM; in data set [1], 18.2 nM; with A2780 it was 16.4 nM; in the data set on 518A2 it was 37.1 nM; in [2], 22.8 nM; in the data set with HT-29 [3], 45.2 nM. For the same compound, the 50% inhibitory concentration (IC50) was 17.9 nM in the data set on EA.hy 926, 16.5 nM in data set [4], 29.5 nM in the data set on HCT-116 and 15 nM in the data set with DLD-1. In the data set on 518A2, the Activity result was “Dose-dependent effect”. In addition, the solubility result in data set [5] was “Insoluble”.
In general, inhibition refers to the share of the control response that was lost under treatment. Lower therefore signals a response near the control. In turn, `N#CC1=C(N)Oc2c(ccc3ccccc23)C1c1ccc(Cl)c(F)c1` (stereo not given) displayed an inhibition against Tubulin (Sus scrofa) of 44.1%. The half-inhibitory concentration (IC50) in data set [1] turned out to be 57.3 nM; in the data set on A2780 it was 48.5 nM; in the data set on 518A2, 425 nM; in the data set on HT-29 [3], 172 nM. Also, the Activity in the data set on HT-29 [6] is 34%; with HT-29 [7], 56%; in the data set with HT-29 [8], 14.7%; with 518A2, “Dose-dependent effect”; with HT-29 [9], 50.4%; in the data set on HT-29 [10], 9.3%. Also, the Activity with HT-29 [11] was found to be 21%; in the data set on HT-29 [12], 25%; in the data set on HT-29 [13], 9.4%; in the data set with HT-29 [14] it was 15.4%; in the data set on HT-29 [15], 14.9%; in the data set with HT-29 [16], 20.5%. For the same compound, in the data set on HT-29 [17], the Activity was determined as 27%.
